Laboratory results: ChEMBL document CHEMBL1153527, “Discovery of a novel series of quinolone and naphthyridine derivatives as potential topoisomerase I inhibitors by scaffold modification” (J Med Chem, 2009)
pIC50: −log10 of the molar value. Calls of active or inactive are those of the source. The rule behind the calls is not given here.

What was measured:
A2780 = experiment: Cytotoxicity against human A2780 cells after 48 hrs by MTT assay; type: functional, cell-based; conditions: A2780, 48 h
AGS = experiment: Cytotoxicity against human AGS cells expressing wild type p53 after 48 hrs by SRB assay; type: functional, cell-based
In short: (§1)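 Cell lines came from CCRC, Taiwan. Cells were seeded at about 5 × 10^3 per well and left overnight. They were then given serum-free medium containing 0-10 μM compound (0.08-10 μM serial dilutions) for 48 h at 37 °C. Cells were fixed with TCA (10% final), stained with SRB (0.4% final), and the dye was dissolved in 10 mM Tris with A515 read. IC50 was taken from a fitted log concentration-response curve.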

THP-1 = experiment: Cytotoxicity against human THP1 cells expressing p53 mutant after 48 hrs by SRB assay; type: functional, cell-based; conditions: THP-1, 48 h
[1] = Cytotoxicity against p53-deficient human Hep3B cells after 48 hrs by SRB assay; type: functional, cell-based, Hep 3B2; in short: as §1
KB = experiment: Cytotoxicity against human KB cells after 48 hrs by MTT assay; type: functional, cell-based
Bel-7402 = experiment: Cytotoxicity against human Bel7402 cells after 48 hrs by MTT assay; type: functional, cell-based; conditions: Bel-7402, 48 h
[2] = Cytotoxicity against estrogen receptor-negative human […] cells expressing p53 mutant after 48 hrs by SRB assay; type: functional, cell-based; in short: as §1
MCF7 = experiment: Cytotoxicity against estrogen receptor-positive human MCF7 cells expressing wild type p53 after 48 hrs by SRB assay; type: functional, cell-based; conditions: MCF7, 48 h; in short: as §1
HeLa = experiment: Cytotoxicity against p53-deficient human HeLa cells after 48 hrs by SRB assay; type: functional, cell-based; in short: as §1
PC-3 = experiment: Cytotoxicity against p53-deficient human PC3 cells after 48 hrs by SRB assay; type: functional, cell-based; conditions: PC-3, 48 h; in short: as §1
[3] = target: T1, DNA topoisomerase 1 (Homo sapiens) (UniProt P11387); experiment: Inhibition of DNA topoisomerase 1-mediated supercoiled Escherichia coli pBR322 DNA relaxation upto 25 uM after 30 mins
T1 sequence (whole entry): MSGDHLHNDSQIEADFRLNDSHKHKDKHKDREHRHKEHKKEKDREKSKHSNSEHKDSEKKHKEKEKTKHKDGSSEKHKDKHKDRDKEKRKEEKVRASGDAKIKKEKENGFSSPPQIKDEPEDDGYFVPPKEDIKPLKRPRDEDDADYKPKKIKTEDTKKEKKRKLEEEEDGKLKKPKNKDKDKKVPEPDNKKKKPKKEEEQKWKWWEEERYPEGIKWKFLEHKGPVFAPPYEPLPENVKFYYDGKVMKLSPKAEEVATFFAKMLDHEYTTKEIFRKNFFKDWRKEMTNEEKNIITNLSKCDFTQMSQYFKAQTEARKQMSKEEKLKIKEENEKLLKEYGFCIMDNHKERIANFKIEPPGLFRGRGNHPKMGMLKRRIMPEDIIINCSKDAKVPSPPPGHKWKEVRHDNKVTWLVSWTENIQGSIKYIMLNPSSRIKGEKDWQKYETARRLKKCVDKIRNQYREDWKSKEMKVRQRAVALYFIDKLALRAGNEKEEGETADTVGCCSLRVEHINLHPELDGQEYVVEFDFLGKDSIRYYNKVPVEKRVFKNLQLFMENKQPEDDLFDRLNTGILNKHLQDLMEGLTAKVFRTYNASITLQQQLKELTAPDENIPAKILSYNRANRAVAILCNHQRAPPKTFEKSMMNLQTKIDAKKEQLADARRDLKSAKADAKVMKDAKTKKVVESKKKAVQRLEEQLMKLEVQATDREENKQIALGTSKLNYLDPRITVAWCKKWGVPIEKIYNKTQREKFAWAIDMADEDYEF

U-937 = experiment: Cytotoxicity against human U937 cells expressing p53 mutant after 48 hrs by SRB assay; type: functional, cell-based; conditions: U-937, 48 h
HT-29 = experiment: Cytotoxicity against human HT-29 cells expressing p53 mutant after 48 hrs by SRB assay; type: functional, cell-based; conditions: HT-29, 48 h; in short: as §1
A549 = experiment: Cytotoxicity against human A549 cells expressing wild type p53 after 48 hrs by SRB assay; type: functional, cell-based; conditions: A549, 48 h; in short: as §1
[4] = Solubility in assay condition at 50 uM; type: physicochemical
K562 = experiment: Cytotoxicity against p53-deficient human K562 cells after 48 hrs by SRB assay; type: functional, cell-based; conditions: K562, 48 h
HepG2 = experiment: Cytotoxicity against human HepG2 cells expressing wild type p53 after 48 hrs by SRB assay; type: functional, cell-based; conditions: HepG2, 48 h; in short: as §1

`C[C@H]1COc2c(N3CCN(C)CC3)c(F)cc3c(=O)c(-c4nc5ccc([N+](=O)[O-])cc5s4)cn1c23` showed a pIC50 (A2780) of 5.92, a GI50 (AGS) of 7 µM and a pIC50 (AGS) of 5.06. For the same compound, the pIC50 (THP-1) was < 5.00, the GI50 [1] was > 10 µM and the pIC50 [1] was < 5.00. For the same compound, the pIC50 (KB) was 6.22, the pIC50 (Bel-7402) was 5.70 and the GI50 [2] was > 10 µM. The pIC50 [2] was < 5.00, the GI50 (MCF7) was > 10 µM and the pIC50 (MCF7) was < 5.00. The GI50 (HeLa) was > 10 µM, the pIC50 (HeLa) was < 5.00 and the GI50 (PC-3) was 1.8 µM. The pIC50 (PC-3) was 5.00, the inhibition [3] was “inactive” and the pIC50 (U-937) was < 5.00. For the same compound, the GI50 (HT-29) was 5 µM, the pIC50 (HT-29) was 5.00 and the GI50 (A549) was 3.9 µM. For the same compound, the pIC50 (A549) was < 5.00, the solubility [4] was “Insoluble” and the pIC50 (K562) was < 5.00. The GI50 (HepG2) was 7.6 µM and the pIC50 (HepG2) was < 5.00.
`CCn1cc(-c2nc3ccc(N)cc3[nH]2)c(=O)c2cc(F)c(N3CCNCC3)nc21` showed a pIC50 (A2780) of 4.37, a GI50 (AGS) of 6.7 µM and a pIC50 (AGS) of 5.04. The pIC50 (THP-1) was 5.09, the GI50 [1] was > 10 µM and the pIC50 [1] was < 5.00. For the same compound, the pIC50 (KB) was 4.52, the pIC50 (Bel-7402) was 4.03 and the GI50 [2] was > 10 µM. For the same compound, the pIC50 [2] was < 5.00, the GI50 (MCF7) was > 10 µM and the pIC50 (MCF7) was < 5.00. For the same compound, the GI50 (HeLa) was > 10 µM, the pIC50 (HeLa) was < 5.00 and the GI50 (PC-3) was > 10 µM. For the same compound, the pIC50 (PC-3) was < 5.00, the pIC50 (U-937) was < 5.00 and the GI50 (HT-29) was > 10 µM. For the same compound, the pIC50 (HT-29) was < 5.00, the GI50 (A549) was 0.5 µM and the pIC50 (A549) was < 5.00. The pIC50 (K562) was < 5.00, the GI50 (HepG2) was > 10 µM and the pIC50 (HepG2) was < 5.00.
In the case of `CCn1cc(-c2nc3ccccc3[nH]2)c(=O)c2cc(F)c(N3CCNCC3)cc21`, the pIC50 (A2780) was 6.10, the GI50 (AGS) was 9.5 µM and the pIC50 (AGS) was < 5.00. The pIC50 (THP-1) was < 5.00, the GI50 [1] was > 10 µM and the pIC50 [1] was < 5.00. For the same compound, the pIC50 (KB) was 4.98, the pIC50 (Bel-7402) was 4.56 and the GI50 [2] was > 10 µM. For the same compound, the pIC50 [2] was < 5.00, the GI50 (MCF7) was > 10 µM and the pIC50 (MCF7) was < 5.00. For the same compound, the GI50 (HeLa) was > 10 µM, the pIC50 (HeLa) was < 5.00 and the GI50 (PC-3) was > 10 µM. For the same compound, the pIC50 (PC-3) was < 5.00, the pIC50 (U-937) was < 5.00 and the GI50 (HT-29) was > 10 µM. For the same compound, the pIC50 (HT-29) was < 5.00, the GI50 (A549) was 0.6 µM and the pIC50 (A549) was 5.33. The pIC50 (K562) was < 5.00, the GI50 (HepG2) was > 10 µM and the pIC50 (HepG2) was < 5.00.
